HCT116 PTEN-null: suppresses growth of cells with PTEN deletion | HCT116 PTEN-null viability, CellTiter-Glo, 60 h; hits give low values | viability, % at 10 µM | 1.2% of 140,000 active;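 active = viability at or below a set limit, 4 SD under the median of all tested compounds, cut at about 3.7% in these data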;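 also: PTEN knockout HCT116 line with beta catenin targeted HCT116 as companion control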
H69AR growth 86K: blocks growth of human H69AR lung tumor cells; H69AR lung tumor viability, ATP luminescence, 72 h; hits give low values; viability, % at 10 µM; 6% of 85,000 active; AID 598;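 active = viability at or below 40%; inactive = viability above 40%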;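 also: multidrug resistant small cell line overexpressing MRP-1 efflux transporter; 100% = mean luminescence of untreated control wells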
Lung fibro prol: blocks proliferation of human lung fibroblasts. LL 47 human lung fibroblast viability, ATP luminescence; hits give low values. viability, % at 10 µM. 1.1% of 85,000 active;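 active = viability at or below 50% in the single dose screen; inactive = viability above 50%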;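 also: compound exposure lasted 72 h before the ATP readout; 100% = median luminescence of untreated cell-only wells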
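Assay system: human lung fibroblast line LL 47, low passage. Input: 1,150 fibroblasts seeded per well. Times: overnight cell rest, 72 h compound treatment at 37 °C. Evaluation: % viability of median cell-only signal. Technique: luminescent ATP detection, CellTiter-Glo. Control set: cell-only wells, no compound.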
HUVEC prolif 384: human endothelial cell proliferation inhibition. HUVEC proliferation, CellTiter-Glo luminescence, 72 h; hits give low values. viability, % at 10 µM (by protocol). 1.1% of 86,000 active. AID 648;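 active = viability at or below 30%; inactive = viability above 30%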;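 also: 100% = median luminescence of DMSO-only cell control wells on each plate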
HCT116 bCat-KO: beta-catenin-lacking colon tumor cell growth suppression; 1.5% of 140,000 active; viability, % at 10 µM; HCT116 beta-catenin knockout viability, CellTiter-Glo, 60 h; hits give low values;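 active = viability at or under a set limit, the compound median less 4 SD, cut at about 6% in these data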;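 also: 0% = Hyamine 1622 control at 20 µM and 100% = untreated cell control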
* = called active by the depositor; / = not tested or not shown. This is one part of a sample in which hits are shown more often than they occur.

SMILES | HCT116 PTEN-null | H69AR growth 86K | Lung fibro prol | HUVEC prolif 384 | HCT116 bCat-KO
CCCCCCC1CCC(C(=O)Nn2c(C)nc3ccccc3c2=O)CC1 (stereo not given) | 65 | 35* | 98 | 113 | 62
Cn1c(N2CCN(c3ccccn3)CC2)nc2c1c(=O)n(Cc1ccccc1Cl)c(=O)n2C | / | 23* | 92 | 84 | /
CCC(=O)Nc1nnc(SCC(=O)N2c3ccccc3CC2C)s1 (stereo not given) | 78 | 92 | 37* | 76 | 83
CC(Oc1ccc(Cl)cc1Cl)c1nc(-c2ccc(NC(=O)c3cccnc3)cc2)no1 (stereo not given) | 11 | 6.3* | 87 | 72 | 15
CC(C)OC(=O)/C(=C/c1cccnc1)NC(=O)c1ccccc1 | 85 | / | / | / | 93
COC(=O)c1ccc2c(=O)n(Cc3ccc4c(c3)OCO4)c(SCC(=O)N3CCCC3)nc2c1 | / | 2.5* | 119 | 88 | /
O=C(NCc1ccccc1)c1c(O)c2cccc3c2n(c1=O)CCC3 | 55 | 73 | 96 | 97 | 58
O=C(Nc1ccc(F)cc1)c1nc[nH]c1C(=O)Nc1ccc([N+](=O)[O-])cc1 | 1.4* | / | / | / | 1.3*
CC(=O)c1ccc(NC(=O)c2ccc(S(=O)(=O)N3CCCC3)cc2)cc1 | 102 | 80 | 103 | 99 | 96
COc1cc(-c2nn3c(-c4ccccc4)nnc3s2)cc(OC)c1OC | 8 | 40 | 102 | 80 | 4.9*
Cn1c(N)c(S(=O)(=O)c2ccc(Br)cc2)c2nc3ccccc3nc21 | 84 | 13* | 97 | 63 | 77
COc1ccc(OC)c(Nc2cc(C)nc3nc(C)nn23)c1 | 56 | 22* | 82 | 75 | 59
CCOc1cc(-c2c(C#N)c(N)nc3c2CCCC3C)ccc1O (stereo not given) | 101 | 31* | 96 | 76 | 84
CN(C)c1ncc(C2=C(Cl)C(=O)C(N3CCCC3)=C(Cl)C2=O)s1 | 1.6* | 89 | 69 | 23* | 1.4*
CCSC1=C(C#N)C(c2ccccc2OC)CC(=O)N1 (stereo not given) | 94 | 87 | 98 | 113 | 92
Cc1cc(NC(=O)CN2CCC(n3nnc4cc(C(F)(F)F)ccc43)CC2)no1 | 72 | 78 | 99 | 92 | 64
COc1cc(N/C=C(\C(C)=O)c2ccccc2)cc(OC)c1 | 98 | / | / | / | 86
COC(=O)c1cc2oc(C)cc2n1CC(=O)N1CCCc2ccccc21 | 75 | 88 | 100 | 102 | 93
O=C(NCc1cn2ccsc2n1)c1cccs1 | 91 | 89 | 95 | 102 | 93
Cc1cc(NC(=O)CCNS(=O)(=O)c2cc(Br)cnc2N)ccc1Br | 71 | 31* | 91 | 48 | 71
CSc1nc(SCC(=O)NC(c2ccccc2)c2ccccc2)c2c3c(sc2n1)CN(C)CC3 | 33 | 12* | 48* | 31 | 70
c1ccc(-c2nc(N3CCCCCC3)nc(-n3ccnc3)n2)cc1 | 29 | 0.9* | 74 | 46 | 28
COc1ccccc1/C=C/C1(C(=O)NC2CCCC2)CC(=O)N1c1ccc(C)cc1 (stereo not given) | 10 | 2.1* | 48* | 39 | 10
N#CCCn1nnc2ccccc21 | 6 | 85 | 99 | 96 | 6.0*
CCOC(=O)C1=C(CN2CCC(C)CC2)NC(=O)NC1c1ccc(Cl)cc1 (stereo not given) | 74 | 102 | 90 | 118 | 84
SMILES | HCT116 PTEN-null | H69AR growth 86K | Lung fibro prol | HUVEC prolif 384 | HCT116 bCat-KO
CC1(C)OC(=O)N(CCc2ccccc2)C1(C)O (stereo not given) | 90 | 106 | / | 96 | 98
Clc1cccc(-c2nnc3sc(-c4ccccc4)nn23)c1 | / | 85 | 104 | 102 | /
CCn1c(SCc2ccc(C#N)cc2)nnc1-c1ccc(S(=O)(=O)N2CCCCC2)cc1 | 66 | 34* | 87 | 75 | 75
Cn1c(C(=O)N2CCCC(C(=O)NCc3cccs3)C2)cc2sccc21 (stereo not given) | 90 | 88 | 93 | 89 | 85
CCOC(=O)Cc1csc(NC(=O)CSc2nncn2C)n1 | 89 | 95 | 108 | 96 | 102
Cc1ccc(S(=O)(=O)N(C)c2ccc(C(=O)N3CCN(Cc4ccc5c(c4)OCO5)CC3)cc2)cc1 | 18 | 25* | 95 | 91 | 14
Cc1ccc(C(=O)OCc2ccc3c(c2)OCO3)cc1S(=O)(=O)N1CCCCC1 | 75 | 86 | 109 | 91 | 89
COc1ccc(N2CC(C(=O)Nc3nnc(SCC(=O)c4ccccc4)s3)CC2=O)cc1 (stereo not given) | 97 | / | / | / | 94
O=C(Cn1cnc([N+](=O)[O-])c1)Nc1cc(Oc2ccc(Cl)cc2Cl)cc([N+](=O)[O-])c1 | 5 | 9.9* | 93 | 42 | 8
CCc1cc2cc3c(cc2nc1SCC(=O)N1CCN(C(=O)c2ccco2)CC1)OCO3 | 96 | 41 | 93 | 86 | 98
CCCSc1nc(C)nc2c1c(=O)n(C)c(=O)n2C | 106 | 92 | 92 | 86 | 105
CCOc1ccc(NC(=O)Nc2cc(C)ccc2F)cc1 | 66 | 90 | 81 | 85 | 68
CCCCNc1c2c3c(cccc3n(C)c1=O)C(=O)c1ccccc1-2 | 40 | 16* | 83 | 52 | 39
COc1ccc(/C=C2\COc3ccccc3C2=O)cc1OC | 1.1* | / | / | / | 1.6*
Cc1ccc2cccc(SCC(=O)NCC#N)c2n1 | 92 | / | / | / | 91
Cn1nnnc1Sc1ncnc2scc(-c3ccc(F)cc3)c12 | 3.7* | / | / | / | 5.5*
c1ccc(N2CCN(c3nc(NCc4ccco4)c4ccccc4n3)CC2)cc1 | 3.1* | / | / | / | 2.4*
CCCc1nc2c(C)cc(C)cc2c(N)c1CC | 40 | / | / | / | 37
Clc1ccc(-n2ncc3c(N4CCCCCC4)ncnc32)cc1 | 98 | 79 | 103 | 87 | 91
N#Cc1c(-c2cccc(F)c2)cc(-c2ccccc2)nc1Br | 56 | / | / | / | 49
NS(=O)(=O)c1ccc(CCN2C(=O)/C(=C\c3ccc(Cl)cc3)SC2=S)cc1 | 41 | / | / | / | 30
CCc1nnc(NC(=O)c2cccc(C(=O)Nc3nnc(CC)s3)n2)s1 | 2.2* | 3.7* | 4.8* | 3.7* | 5.0*
CCC(=O)Nc1cc(C(=O)OCC(=O)c2ccccc2)ccc1C | 92 | / | / | / | 85
CC(=O)N(C)c1ccc(OCC(O)Cn2c3ccc(Cl)cc3c3cc(Cl)ccc32)cc1 (stereo not given) | 1.8* | / | / | / | 2.8*
CC1=CC(C)(C)Nc2ccc(OC(=O)c3cccnc3)cc21 | 1.1* | 2.6* | 23* | 53 | 0.7*
Brc1ccc(-c2nc(N/N=C/c3cccnc3)c3ccccc3n2)cc1 | 39 | 11* | 60 | 61 | 50

Compound activity: PubChem BioAssay, SRMLSC
